ChEMBL document CHEMBL3232832, “Derivatives of dibenzothiophene for positron emission tomography imaging of α7-nicotinic acetylcholine receptors” (J Med Chem, 2013)

Tests used:
[1] = Drug uptake in CD-1 mouse superior and inferior colliculus at 70 uCi, iv administered 10 mins post ketanserin challenge measured after 90 mins; assay type: ADME, organism-based; conditions: in vivo, 1.5 h
In short: (§1)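 Male CD-1 mice (25–30 g). […] Brains removed 90 min later and dissected on ice. Regions weighed and gamma-counted against injectate standards. Result as %ID/g, mean ± SD, n=3; ANOVA versus controls.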

Striatum = assay: Drug uptake in CD-1 mouse striatum at 70 uCi, iv followed by compound washout by gamma-counting analysis; assay type: ADME, organism-based; conditions: in vivo
In short: (§2)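 Male CD-1 mice (25–30 g) given [18F]radioligand i.v. into a lateral tail vein (70 µCi, 8000–12000 mCi/µmol, in 0.2 mL saline). Killed by cervical dislocation at various times, three per time point. Brains dissected on ice; regions weighed and gamma-counted with injectate standards. Result as %ID/g.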

Cortex [2] = assay: Drug uptake in CD-1 mouse cortex at 70 uCi, iv administered 10 mins post spiperone challenge measured after 90 mins; assay type: ADME, organism-based; conditions: in vivo, 1.5 h
In short: (§3)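 Male CD-1 mice, n=3. Drug at 2 mg/kg s.c. in saline:DMSO 5:1, with vehicle controls. [18F] radiotracer (70 µCi, SA ~14000 mCi/µmol) given i.v. 10 min later. Regions harvested 90 min after tracer, gamma counted, expressed as %ID/g. Compared by single-factor ANOVA.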

Brain [3] = assay: Drug uptake in CD-1 mouse other brain region at 70 uCi, iv administered 10 mins post ondansetron challenge measured after 90 mins; assay type: ADME, organism-based; conditions: in vivo, 1.5 h; in short: as §1
Cerebellum [4] = assay: Drug uptake in CD-1 mouse cerebellum at 0.07 mCi, iv after 90 mins co-administered with 3 mg/kg SSR180711; assay type: ADME, organism-based; design: dose 3 mg/kg, route intravenous; conditions: in vivo, 1.5 h
In short: (§4)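 Male CD-1 mice (25–30 g), three per dose. Blocker in saline:ethanol 9:1 pH 5.5, given i.v. with [18F] radiotracer (70 µCi, SA 7900 mCi/µmol). Blocker doses 0, 0.02, 0.2, 1 and 3 mg/kg. Regions dissected 90 min later and gamma counted. Expressed as %ID/g, mean ± SD.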

Cerebellum [5] = assay: Ratio of clearance in CD-1 mouse cerebellum to clearance in CD-1 mouse other brain tissues at 70 uCi, iv followed by compound washout after 90 mins by gamma-counting analysis; assay type: ADME, organism-based; conditions: in vivo, 1.5 h
In short: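 CD-1 mouse baseline biodistribution after i.v. [18F]radioligand (70 µCi, 8000–12000 mCi/µmol, in 0.2 mL saline), three mice per time point to 90 min. Regional gamma-counting gave %ID/g, and each region was expressed as a ratio to cerebellum.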

Cortex [6] = assay: Drug uptake in CD-1 mouse cortex at 70 uCi, iv after 90 mins in presence of nicotine; assay type: ADME, organism-based; conditions: in vivo, 1.5 h
In short: (§5)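 Male CD-1 mice, n=3. […] [18F] radiotracer (70 µCi, SA ~14000 mCi/µmol) given i.v. 5 min later. Regions harvested at 90 min, gamma counted, expressed as %ID/g.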

Brain [7] = assay: Drug uptake in CD-1 mouse other brain regions at 0.07 mCi, iv after 90 mins co-administered with SSR180711; assay type: ADME, organism-based; conditions: in vivo, 1.5 h
In short: (§6)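 Male CD-1 mice. [18F]tracer (0.07 mCi, SA 7900 mCi/µmol, 0.2 mL) co-injected i.v. with blocker at 0 (vehicle), 0.02, 0.2, 1 or 3 mg/kg. Blocker dissolved in saline:alcohol 9:1, pH 5.5. Brain regions harvested at 90 min and gamma-counted. %ID/g, mean ± SD, n=3 per dose; ANOVA versus controls.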

Cortex [8] = assay: Drug uptake in CD-1 mouse cortex at 70 uCi, iv after 90 mins in presence of cytisine; assay type: ADME, organism-based; conditions: in vivo, 1.5 h; in short: as §5
Cerebellum [9] = assay: Drug uptake in CD-1 mouse cerebellum at 70 uCi, iv administered 10 mins post ondansetron challenge measured after 90 mins; assay type: ADME, organism-based; conditions: in vivo, 1.5 h; in short: as §3
Nucleic Acid = assay: Ratio of drug uptake from cortex to cerebellum in CD-1 mouse after 90 mins; assay type: ADME, tissue-based; conditions: 1.5 h
Brain [10] = assay: Drug uptake in CD-1 mouse other brain region at 70 uCi, iv administered 10 mins post naltrindole challenge measured after 90 mins; assay type: ADME, organism-based; conditions: in vivo, 1.5 h; in short: as §1
[11] = Drug uptake in CD-1 mouse superior and inferior colliculus at 70 uCi, iv administered 10 mins post ondansetron challenge measured after 90 mins; assay type: ADME, organism-based; conditions: in vivo, 1.5 h; in short: as §1
Cerebellum [12] = assay: Drug uptake in CD-1 mouse cerebellum at 70 uCi, iv after 90 mins in presence of nicotine; assay type: ADME, organism-based; conditions: in vivo, 1.5 h; in short: as §5
Cerebellum [13] = assay: Drug uptake in CD-1 mouse cerebellum at 0.07 mCi, iv after 90 mins in presence of 7-(1,4-Diazabicyclo[3.2.2]nonan-4-yl)-2-fluorodibenzo[b,d]-thiophene 5,5-Dioxide; assay type: ADME, organism-based; conditions: in vivo, 1.5 h
In short: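 Male CD-1 mice, n=3. [18F] radiotracer (70 µCi, 0.2 mL) given i.v. together with unlabeled blocker in saline pH 5.5. Brain regions dissected at 90 min, gamma counted, expressed as %ID/g.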

Brain [14] = assay: Drug uptake in CD-1 mouse other brain regions at 70 uCi, iv after 90 mins in presence of nicotine; assay type: ADME, organism-based; conditions: in vivo, 1.5 h
Mus musculus = assay: Toxicity in CD-1 mouse assessed as change in behavioral activity at 0.07 mCi, iv after 90 mins in presence of 3-(1,4-Diazabicyclo[3.2.2]nonan-4-yl)-6-fluorodibenzo[b,d]thiophene 5,5-Dioxide; assay type: organism-based; conditions: in vivo, 1.5 h
In short: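 CD-1 mice observed for behavioral and locomotor changes during self-blockade studies. [18F]tracer (0.07 mCi, i.v.) was co-injected with the non-radioactive ligand at 0.3 or 0.2 mg/kg i.v., dissolved in saline at pH 5.5. Brains were harvested at 90 min.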

Brain [15] = assay: Drug uptake in CD-1 mouse other brain region at 70 uCi, iv administered 10 mins post ketanserin challenge measured after 90 mins; assay type: ADME, organism-based; conditions: in vivo, 1.5 h; in short: as §1
Cerebellum [16] = assay: Drug uptake in CD-1 mouse cerebellum at 70 uCi, iv administered 10 mins post ketanserin challenge measured after 90 mins; assay type: ADME, organism-based; conditions: in vivo, 1.5 h; in short: as §3
Cortex [17] = assay: Drug uptake in CD-1 mouse cortex at 70 uCi, iv administered 10 mins post SCH23390 challenge measured after 90 mins; assay type: ADME, organism-based; conditions: in vivo, 1.5 h; in short: as §3
Cerebellum [18] = assay: Drug uptake in CD-1 mouse cerebellum at 70 uCi, iv followed by compound washout by gamma-counting analysis; assay type: ADME, organism-based; conditions: in vivo
In short: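 Male CD-1 mice (25–30 g), three per time point. [18F] radiotracer (70 µCi, SA 8000–12000 mCi/µmol, in 0.2 mL saline) given by tail vein. Killed at several times up to 90 min. Dissected regions weighed and gamma counted against injectate standards, giving %ID/g.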

Thalamus = assay: Drug uptake in CD-1 mouse thalamus at 0.07 mCi, iv after 90 mins co-administered with SSR180711; assay type: ADME, organism-based; conditions: in vivo, 1.5 h; in short: as §6
Hippocampus [19] = assay: Drug uptake in CD-1 mouse hippocampus at 70 uCi, iv administered 10 mins post spiperone challenge measured after 90 mins; assay type: ADME, organism-based; conditions: in vivo, 1.5 h; in short: as §3
Hippocampus [20] = assay: Drug uptake in CD-1 mouse hippocampus at 0.07 mCi, iv after 90 mins co-administered with SSR180711; assay type: ADME, organism-based; conditions: in vivo, 1.5 h; in short: as §4
[21] = Drug uptake in CD-1 mouse superior and inferior colliculus at 70 uCi, iv followed by compound washout by gamma-counting analysis; assay type: ADME, organism-based; conditions: in vivo; in short: as §2
[22] = Drug uptake in CD-1 mouse superior and inferior colliculus at 70 uCi, iv administered 10 mins post SCH23390 challenge measured after 90 mins; assay type: ADME, organism-based; conditions: in vivo, 1.5 h; in short: as §1
Brain [23] = assay: Drug uptake in CD-1 mouse other brain region at 70 uCi, iv administered 10 mins post spiperone challenge measured after 90 mins; assay type: ADME, organism-based; conditions: in vivo, 1.5 h; in short: as §1

## O=S1(=O)c2cc(N3CCN4CCC3CC4)ccc2-c2cccc([18F])c21
[1]
  Drug uptake: Active
Striatum
  Drug uptake: Active
Cortex [2]
  Drug uptake: Active
Brain [3]
  Drug uptake: Active
Cerebellum [4]
  Drug uptake: Not Active
Cerebellum [5]
  Ratio: 10
Cortex [6]
  Drug uptake: Not Active
Brain [7]
  Drug uptake: Not Active
Cortex [8]
  Drug uptake: Not Active
Cerebellum [9]
  Drug uptake: Active
Nucleic Acid
  Ratio: 5.3
Brain [10]
  Drug uptake: Active
[11]
  Drug uptake: Active
Cerebellum [12]
  Drug uptake: Active
Cerebellum [13]
  Drug uptake: Active
Brain [14]
  Drug uptake: Not Active
Mus musculus
  Activity: Non-toxic
Brain [15]
  Drug uptake: Active
Cerebellum [16]
  Drug uptake: Active
Cortex [17]
  Drug uptake: Active
Cerebellum [18]
  Drug uptake: Active
Thalamus
  Drug uptake: Not Active
Hippocampus [19]
  Drug uptake: Active
Hippocampus [20]
  Drug uptake: Not Active
[21]
  Drug uptake: Active
[22]
  Drug uptake: Active
Brain [23]
  Drug uptake: Active
